Experimental data from ChEMBL document CHEMBL1132220 (J Med Chem, 1999).

Each compound was assayed against Somatostatin receptor (assay: Antagonism of in vitro SRIF inhibition of GH release in rat in vitro pituitary cell assay). Settings: pituitary gland cell.
Assay type: functional, cell-based
Method in brief: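 Dispersed adult male rat anterior pituitary cells (trypsin/DNase), about 200 000 cells/well, cultured 4–5 days at 37 °C. GH measured by double-antibody RIA. IC50 versus SRIF, mean ± SEM of n dose–response curves.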

SMILES	IC50 [nM]
NCCCC[C@@H]1NC(=O)[C@@H](Cc2c[nH]c3ccccc23)NC(=O)[C@H](Cc2cccnc2)NC(=O)[C@@H](NC(=O)[C@@H](N)Cc2ccc3ccccc3c2)CSSC[C@@H](C(=O)N[C@@H](Cc2ccc3ccccc3c2)C(N)=O)NC(=O)CNC1=O	1510
CC(C)[C@H]1NC(=O)[C@H](CCCCN)NC(=O)[C@@H](Cc2c[nH]c3ccccc23)NC(=O)[C@H](Cc2cccnc2)NC(=O)[C@@H](NC(=O)[C@@H](N)Cc2cccc(F)c2)CSSC[C@H](C(=O)N[C@@H](Cc2cccc(F)c2)C(N)=O)NC1=O	77
C[C@@H](O)[C@@H]1NC(=O)[C@H](CCCCN)NC(=O)[C@@H](Cc2c[nH]c3ccccc23)NC(=O)[C@H](Cc2ccccc2)NC(=O)[C@@H](NC(=O)[C@@H](N)Cc2ccc(Cl)cc2)CSSC[C@@H](C(=O)N[C@@H](Cc2ccc3ccccc3c2)C(N)=O)NC1=O	1.4
CC(C)[C@H]1NC(=O)[C@H](CCCCN)NC(=O)[C@@H](Cc2c[nH]c3ccccc23)NC(=O)[C@H](Cc2c[nH]cn2)NC(=O)C(NC(=O)[C@@H](N)Cc2c(F)c(F)c(F)c(F)c2F)CSSCC(C(=O)N[C@@H](Cc2c(F)c(F)c(F)c(F)c2F)C(N)=O)NC1=O (stereo in doubt)	2410
CC(C)[C@H]1NC(=O)[C@H](CCCCN)NC(=O)[C@@H](Cc2c[nH]c3ccccc23)NC(=O)[C@H](Cc2cccnc2)NC(=O)[C@@H](NC(=O)[C@@H](N)Cc2ccc(F)cc2)CSSC[C@H](C(=O)N[C@@H](Cc2ccc3ccccc3c2)C(N)=O)NC1=O	6.5
CC(C)[C@H]1NC(=O)[C@H](CCCCN)NC(=O)[C@@H](Cc2c[nH]c3ccccc23)NC(=O)[C@H](Cc2cccnc2)NC(=O)[C@@H](NC(=O)[C@@H](N)Cc2ccc3ccccc3c2)CSSC[C@H](C(=O)N[C@H](C(N)=O)C(c2ccccc2)c2ccccc2)NC1=O	91
CC(C)[C@H]1NC(=O)[C@H](CCCCN)NC(=O)[C@@H](Cc2c[nH]c3ccccc23)NC(=O)[C@H](Cc2cccnc2)NC(=O)[C@@H](NC(=O)[C@@H](N)Cc2ccccc2F)CSSC[C@H](C(=O)N[C@@H](Cc2ccccc2F)C(N)=O)NC1=O	114
CC(C)[C@H]1NC(=O)[C@H](CCCCN)NC(=O)[C@@H](Cc2c[nH]c3ccccc23)NC(=O)[C@H](Cc2cccnc2)NC(=O)[C@@H](NC(=O)[C@@H](N)Cc2ccc3ccccc3c2)CSSC[C@H](C(=O)N[C@@H](Cc2ccc(F)cc2)C(N)=O)NC1=O	150
C[C@@H]1NC(=O)[C@H](CCCCN)NC(=O)[C@@H](Cc2c[nH]c3ccccc23)NC(=O)[C@H](Cc2cccnc2)NC(=O)[C@@H](NC(=O)[C@@H](N)Cc2ccc3ccccc3c2)CSSC[C@@H](C(=O)N[C@@H](Cc2ccc3ccccc3c2)C(N)=O)NC1=O	425
CC(C)[C@H]1NC(=O)[C@H](CCCCN)NC(=O)[C@@H](Cc2c[nH]c3ccccc23)NC(=O)[C@H](Cc2c[nH]cn2)NC(=O)C(NC(=O)[C@@H](N)Cc2ccc(F)cc2)CSSCC(C(=O)N[C@@H](Cc2ccc(F)cc2)C(N)=O)NC1=O (stereo in doubt)	105
CC(C)[C@@H]1NC(=O)[C@H](CCCCN)NC(=O)[C@@H](Cc2c[nH]c3ccccc23)NC(=O)[C@H](Cc2ccc(O)c(I)c2)NC(=O)C(NC(=O)[C@@H](N)Cc2ccc3ccccc3c2)CSSCC(C(=O)N[C@@H](Cc2ccc3ccccc3c2)C(N)=O)NC1=O (stereo in doubt)	20
CC(C)[C@H]1NC(=O)[C@H](CCCCN)NC(=O)[C@@H](Cc2c[nH]c3ccccc23)NC(=O)[C@H](Cc2cccnc2)NC(=O)[C@@H](NC(=O)[C@@H](N)Cc2ccc3ccccc3c2)CSSC[C@H](C(=O)N[C@@H](Cc2ccc3ccccc3c2)C(N)=O)NC1=O	15
CC(C)[C@H]1NC(=O)[C@H](CCCCN)NC(=O)[C@@H](Cc2c[nH]c3ccccc23)NC(=O)[C@H](Cc2cccnc2)NC(=O)[C@@H](NC(=O)[C@@H](N)Cc2ccc(Cl)cc2)CSSC[C@H](C(=O)N[C@@H](Cc2ccc3ccccc3c2)C(N)=O)NC1=O	2.6
CC(C)[C@H]1NC(=O)[C@H](CCCCN)NC(=O)[C@@H](Cc2c[nH]c3ccccc23)NC(=O)[C@H](Cc2cccnc2)NC(=O)[C@@H](NC(=O)[C@@H](N)Cc2ccc(I)cc2)CSSC[C@H](C(=O)N[C@@H](Cc2ccc(I)cc2)C(N)=O)NC1=O	4
CC[C@H](C)[C@H]1NC(=O)[C@H](CCCCN)NC(=O)[C@@H](Cc2c[nH]c3ccccc23)NC(=O)[C@H](Cc2ccc(O)cc2)NC(=O)[C@@H](NC(=O)[C@@H](N)Cc2ccc(-c3ccccc3)cc2)CSSC[C@@H](C(=O)N[C@@H](Cc2ccc(-c3ccccc3)cc2)C(N)=O)NC1=O	2110
CC(C)[C@H]1NC(=O)[C@H](CCCCN)NC(=O)[C@@H](Cc2c[nH]c3ccccc23)NC(=O)[C@H](Cc2cccnc2)NC(=O)[C@@H](NC(=O)[C@@H](N)Cc2ccc(F)cc2)CSSC[C@H](C(=O)N[C@@H](Cc2ccc(F)cc2)C(N)=O)NC1=O	87
C[C@@H](O)[C@@H]1NC(=O)[C@H](CCCCN)NC(=O)[C@@H](Cc2c[nH]c3ccccc23)NC(=O)[C@@H](Cc2ccccn2)NC(=O)C(NC(=O)[C@@H](N)Cc2ccc(Cl)cc2)CSSCC(C(=O)N[C@@H](Cc2ccc3ccccc3c2)C(N)=O)NC1=O (stereo in doubt)	2.7
C[C@@H](O)[C@@H]1NC(=O)[C@H](CCCCN)NC(=O)[C@@H](Cc2c[nH]c3ccccc23)NC(=O)[C@H](Cc2ccccn2)NC(=O)C(NC(=O)[C@@H](N)Cc2ccc(Cl)cc2)CSSCC(C(=O)N[C@@H](Cc2ccc3ccccc3c2)C(N)=O)NC1=O (stereo in doubt)	135
CC(C)[C@H]1NC(=O)[C@H](CCCCN)NC(=O)[C@@H](Cc2c[nH]c3ccccc23)NC(=O)[C@H](Cc2ccccn2)NC(=O)[C@@H](NC(=O)[C@@H](N)Cc2c(F)c(F)c(F)c(F)c2F)CSSC[C@H](C(=O)N[C@@H](Cc2c(F)c(F)c(F)c(F)c2F)C(N)=O)NC1=O	765
CC(C)[C@H]1NC(=O)[C@H](CCCCN)NC(=O)[C@@H](Cc2c[nH]c3ccccc23)NC(=O)[C@H](Cc2cccnc2)NC(=O)[C@@H](NC(=O)[C@@H](N)Cc2ccc(Br)cc2)CSSC[C@H](C(=O)N[C@@H](Cc2ccc(Br)cc2)C(N)=O)NC1=O	2.7
CC(C)[C@H]1NC(=O)[C@H](CCCCN)NC(=O)[C@@H](Cc2c[nH]c3ccccc23)NC(=O)[C@H](Cc2c[nH]cn2)NC(=O)C(NC(=O)[C@@H](N)Cc2cccc(F)c2)CSSCC(C(=O)N[C@@H](Cc2cccc(F)c2)C(N)=O)NC1=O (stereo in doubt)	137
CC(C)[C@H]1NC(=O)[C@H](CCCCN)NC(=O)[C@@H](Cc2c[nH]c3ccccc23)NC(=O)[C@H](Cc2c[nH]cn2)NC(=O)C(NC(=O)[C@@H](N)Cc2ccccc2F)CSSCC(C(=O)N[C@@H](Cc2ccccc2F)C(N)=O)NC1=O (stereo in doubt)	393
CC(C)[C@H]1NC(=O)[C@H](CCCCN)NC(=O)[C@@H](Cc2c[nH]c3ccccc23)NC(=O)[C@H](Cc2cccnc2)NC(=O)[C@@H](NC(=O)[C@@H](N)Cc2ccc(C#N)cc2)CSSC[C@H](C(=O)N[C@@H](Cc2ccc(C#N)cc2)C(N)=O)NC1=O	51
C[C@@H](O)[C@@H]1NC(=O)[C@H](CCCCN)NC(=O)[C@@H](Cc2c[nH]c3ccccc23)NC(=O)[C@H](Cc2ccc(O)cc2)NC(=O)[C@H](NC(=O)[C@@H](N)Cc2ccc(Cl)cc2)CSSC[C@@H](C(=O)N[C@@H](Cc2ccc3ccccc3c2)C(N)=O)NC1=O	1.1

The compounds below were run against Somatostatin receptor type 1 (Homo sapiens, UniProt P30872) (assay: The compound was tested for binding affinity against human Somatostatin receptor type 1). Settings: not given.
Method in brief: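 Membranes from CHO-K1 cells transfected with the cloned human receptor. Terminated by filtration on PEI-soaked GF/C filters. Nonspecific binding defined with 1.0 μM SRIF. Mean ± SEM; single values are from one experiment.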

Chain of Somatostatin receptor type 1 (P30872 whole entry): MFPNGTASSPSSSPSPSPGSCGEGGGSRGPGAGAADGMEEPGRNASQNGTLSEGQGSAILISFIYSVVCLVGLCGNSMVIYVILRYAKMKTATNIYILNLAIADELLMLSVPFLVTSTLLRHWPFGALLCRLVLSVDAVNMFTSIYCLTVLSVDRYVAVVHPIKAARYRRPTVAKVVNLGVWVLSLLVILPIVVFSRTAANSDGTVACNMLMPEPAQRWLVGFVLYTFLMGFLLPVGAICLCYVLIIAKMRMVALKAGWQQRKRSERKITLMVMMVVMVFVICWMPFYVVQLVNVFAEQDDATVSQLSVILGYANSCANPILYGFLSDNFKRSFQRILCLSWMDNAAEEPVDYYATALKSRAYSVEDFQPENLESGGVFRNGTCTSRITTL

SMILES	Ki [nM]
C[C@@H](O)[C@@H]1NC(=O)[C@H](CCCCN)NC(=O)[C@@H](Cc2c[nH]c3ccccc23)NC(=O)[C@H](Cc2ccc(O)cc2)NC(=O)[C@H](NC(=O)[C@@H](N)Cc2ccc(Cl)cc2)CSSC[C@@H](C(=O)N[C@@H](Cc2ccc3ccccc3c2)C(N)=O)NC1=O	> 1000

Each compound was assayed against Somatostatin receptor type 2 (Homo sapiens, UniProt P30874) (assay: The compound was tested for binding affinity against human Somatostatin receptor type 2). Settings: not given.
Method in brief: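 Membranes from CHO-K1 cells transfected with the cloned human sst2. Incubated 30 min at 37 °C with 0.05 nM [125I]MK-678 in HEPES pH 7.4 with BSA, MgCl2, Trasylol, bacitracin and PMSF. Filtration on PEI-soaked GF/C filters. Nonspecific binding defined with 1.0 μM SRIF. Mean ± SEM; single values are from one experiment.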

Chain of Somatostatin receptor type 2 (P30874 whole entry): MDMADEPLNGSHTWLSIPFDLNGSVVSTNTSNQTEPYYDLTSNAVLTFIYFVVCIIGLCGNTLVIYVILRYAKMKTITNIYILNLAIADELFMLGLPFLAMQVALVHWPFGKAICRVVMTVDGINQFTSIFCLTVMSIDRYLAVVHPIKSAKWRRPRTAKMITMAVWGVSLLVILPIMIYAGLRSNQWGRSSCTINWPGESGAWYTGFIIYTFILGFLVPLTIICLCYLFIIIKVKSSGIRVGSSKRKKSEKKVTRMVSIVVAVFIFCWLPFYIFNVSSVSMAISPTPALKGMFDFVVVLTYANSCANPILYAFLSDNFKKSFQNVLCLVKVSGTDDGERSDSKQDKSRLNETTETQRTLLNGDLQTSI

SMILES	Ki [nM]
C[C@@H](O)[C@@H]1NC(=O)[C@H](CCCCN)NC(=O)[C@@H](Cc2c[nH]c3ccccc23)NC(=O)[C@H](Cc2ccc(O)cc2)NC(=O)[C@H](NC(=O)[C@@H](N)Cc2ccc(Cl)cc2)CSSC[C@@H](C(=O)N[C@@H](Cc2ccc3ccccc3c2)C(N)=O)NC1=O	26

The compounds below were run against Somatostatin receptor type 3 (Homo sapiens, UniProt P32745) (assay: The compound was tested for binding affinity against human Somatostatin receptor type 3). Settings: not given.
Method in brief: (§1)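 CHO-K1 cells stably transfected (calcium phosphate) with cloned human sst3 or sst4. Membranes made in ice-cold 50 mM Tris-HCl, resuspended in 10 mM Tris-HCl, then incubated 30 min at 37 °C with 0.05 nM [125I]Tyr11-SRIF in HEPES pH 7.4 with BSA, MgCl2 and protease inhibitors. Filtered on GF/C; nonspecific binding with 1.0 µM SRIF. Mean ± SEM, or one experiment.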

Chain of Somatostatin receptor type 3 (P32745 whole entry): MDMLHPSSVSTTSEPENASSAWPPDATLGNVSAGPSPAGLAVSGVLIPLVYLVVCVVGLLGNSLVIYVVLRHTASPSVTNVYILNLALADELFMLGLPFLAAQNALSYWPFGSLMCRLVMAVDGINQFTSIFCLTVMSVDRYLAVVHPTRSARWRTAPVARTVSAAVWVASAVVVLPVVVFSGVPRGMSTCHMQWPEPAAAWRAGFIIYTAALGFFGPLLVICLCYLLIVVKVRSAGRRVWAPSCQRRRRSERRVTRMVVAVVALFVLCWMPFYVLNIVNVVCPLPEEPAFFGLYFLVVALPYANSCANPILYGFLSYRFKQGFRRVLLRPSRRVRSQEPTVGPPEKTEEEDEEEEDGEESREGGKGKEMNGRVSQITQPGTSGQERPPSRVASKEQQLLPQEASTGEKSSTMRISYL

SMILES	Ki [nM]
C[C@@H](O)[C@@H]1NC(=O)[C@H](CCCCN)NC(=O)[C@@H](Cc2c[nH]c3ccccc23)NC(=O)[C@H](Cc2ccc(O)cc2)NC(=O)[C@H](NC(=O)[C@@H](N)Cc2ccc(Cl)cc2)CSSC[C@@H](C(=O)N[C@@H](Cc2ccc3ccccc3c2)C(N)=O)NC1=O	93

Each compound was assayed against Somatostatin receptor type 4 (Homo sapiens, UniProt P31391) (assay: The compound was tested for binding affinity against human Somatostatin receptor type 4). Settings: not given.
Method in brief: as §1

Chain of Somatostatin receptor type 4 (P31391 whole entry): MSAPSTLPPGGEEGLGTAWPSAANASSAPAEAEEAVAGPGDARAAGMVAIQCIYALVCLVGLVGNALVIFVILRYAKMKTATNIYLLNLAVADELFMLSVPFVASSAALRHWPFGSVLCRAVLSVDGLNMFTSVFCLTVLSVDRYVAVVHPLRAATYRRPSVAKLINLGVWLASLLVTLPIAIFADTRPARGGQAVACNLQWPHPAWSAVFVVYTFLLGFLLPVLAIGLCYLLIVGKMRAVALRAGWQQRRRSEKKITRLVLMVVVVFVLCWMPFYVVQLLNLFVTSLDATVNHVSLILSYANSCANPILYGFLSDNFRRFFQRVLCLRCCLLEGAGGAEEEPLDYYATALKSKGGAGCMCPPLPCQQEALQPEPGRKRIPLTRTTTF

SMILES	Ki [nM]
C[C@@H](O)[C@@H]1NC(=O)[C@H](CCCCN)NC(=O)[C@@H](Cc2c[nH]c3ccccc23)NC(=O)[C@H](Cc2ccc(O)cc2)NC(=O)[C@H](NC(=O)[C@@H](N)Cc2ccc(Cl)cc2)CSSC[C@@H](C(=O)N[C@@H](Cc2ccc3ccccc3c2)C(N)=O)NC1=O	> 1000
